Test results as given in paper PMC7340344 (Journal of medicinal chemistry, 2020).
Counter-ions that a name gives are not always drawn.

Legend:
[1] = molecular target: LSD1 (Homo sapiens, UniProt O60341); assay: Inhibition of LSD1; format: biochemical
[2] = molecular target: PCAF (Homo sapiens, UniProt Q92831); assay: Inhibition of PCAF; format: biochemical
[3] = molecular target: Myst3 (Homo sapiens, UniProt Q92794); assay: Inhibition of Myst3; format: biochemical
[4] = molecular target: T1, p300 HAT (Homo sapiens, UniProt Q09472); assay: Steady-state enzyme kinetics, mode of inhibition; format: biochemical
T1 sequence (Q09472 1195-1673): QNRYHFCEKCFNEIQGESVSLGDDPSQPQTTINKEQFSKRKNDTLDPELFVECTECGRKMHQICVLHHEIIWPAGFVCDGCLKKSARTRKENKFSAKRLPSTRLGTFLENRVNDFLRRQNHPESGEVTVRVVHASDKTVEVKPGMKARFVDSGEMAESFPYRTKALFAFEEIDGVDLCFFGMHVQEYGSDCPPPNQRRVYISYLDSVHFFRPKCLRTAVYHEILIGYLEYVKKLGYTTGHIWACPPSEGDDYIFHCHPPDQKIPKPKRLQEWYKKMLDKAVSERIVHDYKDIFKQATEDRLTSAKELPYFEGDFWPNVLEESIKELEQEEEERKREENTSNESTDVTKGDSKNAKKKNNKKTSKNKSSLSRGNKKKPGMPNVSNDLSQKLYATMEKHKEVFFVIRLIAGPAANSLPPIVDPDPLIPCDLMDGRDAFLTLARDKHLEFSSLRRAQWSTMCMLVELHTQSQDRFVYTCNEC
How it was run: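 Radiometric filter-binding assay with recombinant human GST-p300 HAT domain (residues 1195-1673) expressed in E. coli, at 10 nM. Enzyme was preincubated with test compound for 10 min at 25 °C in 50 mM phosphate, pH 7.0, with 0.01% Brij-35. Histone H3 (1-21) peptide and 3H-Ac-CoA/Ac-CoA started the reaction, with Ac-CoA or peptide concentration varied. After 30 min at 25 °C, formic acid stopped it; peptide was captured on P81 paper, washed with NaHCO3 and scintillation-counted.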

[5] = tested on: Kasumi-1 leukemia cells; assay: Western blot of cellular histone acetylation; format: cell-based; details: Kasumi-1 cells, 12h, 5 and 10 μM
How it was run: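 Kasumi-1 cells (10^6/well) were exposed to test compound at 0, 5 and 10 μM for 12 h. Total histones were extracted by kit, and 2 μg per lane were separated by SDS-PAGE and transferred to PVDF. Blots were probed with antibodies to H3K9Ac, H3K18Ac, H3K27Ac and total H3, then with an anti-rabbit IgG secondary.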

[6] = tested on: MCF-7; assay: Cell growth inhibition, MCF-7; format: cell-based; details: Homo sapiens, MCF7, read-out: Antiproliferative activity EC50 (μM), MCF-7
[7] = tested on: ER+ breast cancer MCF-7 cells; assay: RNA sequencing and gene set enrichment analysis; format: cell-based, human; details: MCF-7, 6 μM, 48 hours, with estradiol 10 nM; p < 0.001
How it was run: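 MCF-7 cells were starved for 7 days in phenol red-free DMEM with 10% charcoal-treated FBS. They were then given test compound (6 μM) or DMSO, with or without estradiol (10 nM), for 48 h. Total RNA was sequenced as stranded, rRNA-depleted libraries (HiSeq 2500, paired-end) and mapped to hg38. FPKM values were quantile-normalized and analysed by GSEA against MSigDB and the siRNA p300-knockdown signature (GSE31873, C4–2B cells).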

[8] = molecular target: T2, HAT domain of human p300 (Homo sapiens, UniProt Q09472); assay: Inhibition of p300-HAT; format: biochemical; details: for inhibitory activity against p300 HAT (in words): tested up to 10 μM; for inhibition at 10 µM: read-out: % inhibition at 10 μM, compound at 10 μM
T2 sequence (Q09472 1195-1673): T1 sequence (Q09472 1195-1673)

[9] = molecular target: T3, p300 HAT and histone H4 (Homo sapiens, UniProt Q09472); assay: Alpha assay, binding between p300 HAT and histone H4 peptide
T3 sequence (Q09472 1287-1663 limits assumed): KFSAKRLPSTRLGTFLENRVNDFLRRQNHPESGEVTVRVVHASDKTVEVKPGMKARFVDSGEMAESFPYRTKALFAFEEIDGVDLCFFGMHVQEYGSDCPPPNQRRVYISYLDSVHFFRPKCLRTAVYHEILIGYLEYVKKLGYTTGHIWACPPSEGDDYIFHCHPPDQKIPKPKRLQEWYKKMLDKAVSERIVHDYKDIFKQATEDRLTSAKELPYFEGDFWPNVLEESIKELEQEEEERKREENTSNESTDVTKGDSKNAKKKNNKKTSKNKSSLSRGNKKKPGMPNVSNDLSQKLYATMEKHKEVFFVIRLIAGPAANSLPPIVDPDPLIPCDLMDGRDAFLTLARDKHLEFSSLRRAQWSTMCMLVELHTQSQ

[10] = tested on: p300/CBP HAT; details: cited from earlier work

Chain of Myst3 (Q92794 whole entry): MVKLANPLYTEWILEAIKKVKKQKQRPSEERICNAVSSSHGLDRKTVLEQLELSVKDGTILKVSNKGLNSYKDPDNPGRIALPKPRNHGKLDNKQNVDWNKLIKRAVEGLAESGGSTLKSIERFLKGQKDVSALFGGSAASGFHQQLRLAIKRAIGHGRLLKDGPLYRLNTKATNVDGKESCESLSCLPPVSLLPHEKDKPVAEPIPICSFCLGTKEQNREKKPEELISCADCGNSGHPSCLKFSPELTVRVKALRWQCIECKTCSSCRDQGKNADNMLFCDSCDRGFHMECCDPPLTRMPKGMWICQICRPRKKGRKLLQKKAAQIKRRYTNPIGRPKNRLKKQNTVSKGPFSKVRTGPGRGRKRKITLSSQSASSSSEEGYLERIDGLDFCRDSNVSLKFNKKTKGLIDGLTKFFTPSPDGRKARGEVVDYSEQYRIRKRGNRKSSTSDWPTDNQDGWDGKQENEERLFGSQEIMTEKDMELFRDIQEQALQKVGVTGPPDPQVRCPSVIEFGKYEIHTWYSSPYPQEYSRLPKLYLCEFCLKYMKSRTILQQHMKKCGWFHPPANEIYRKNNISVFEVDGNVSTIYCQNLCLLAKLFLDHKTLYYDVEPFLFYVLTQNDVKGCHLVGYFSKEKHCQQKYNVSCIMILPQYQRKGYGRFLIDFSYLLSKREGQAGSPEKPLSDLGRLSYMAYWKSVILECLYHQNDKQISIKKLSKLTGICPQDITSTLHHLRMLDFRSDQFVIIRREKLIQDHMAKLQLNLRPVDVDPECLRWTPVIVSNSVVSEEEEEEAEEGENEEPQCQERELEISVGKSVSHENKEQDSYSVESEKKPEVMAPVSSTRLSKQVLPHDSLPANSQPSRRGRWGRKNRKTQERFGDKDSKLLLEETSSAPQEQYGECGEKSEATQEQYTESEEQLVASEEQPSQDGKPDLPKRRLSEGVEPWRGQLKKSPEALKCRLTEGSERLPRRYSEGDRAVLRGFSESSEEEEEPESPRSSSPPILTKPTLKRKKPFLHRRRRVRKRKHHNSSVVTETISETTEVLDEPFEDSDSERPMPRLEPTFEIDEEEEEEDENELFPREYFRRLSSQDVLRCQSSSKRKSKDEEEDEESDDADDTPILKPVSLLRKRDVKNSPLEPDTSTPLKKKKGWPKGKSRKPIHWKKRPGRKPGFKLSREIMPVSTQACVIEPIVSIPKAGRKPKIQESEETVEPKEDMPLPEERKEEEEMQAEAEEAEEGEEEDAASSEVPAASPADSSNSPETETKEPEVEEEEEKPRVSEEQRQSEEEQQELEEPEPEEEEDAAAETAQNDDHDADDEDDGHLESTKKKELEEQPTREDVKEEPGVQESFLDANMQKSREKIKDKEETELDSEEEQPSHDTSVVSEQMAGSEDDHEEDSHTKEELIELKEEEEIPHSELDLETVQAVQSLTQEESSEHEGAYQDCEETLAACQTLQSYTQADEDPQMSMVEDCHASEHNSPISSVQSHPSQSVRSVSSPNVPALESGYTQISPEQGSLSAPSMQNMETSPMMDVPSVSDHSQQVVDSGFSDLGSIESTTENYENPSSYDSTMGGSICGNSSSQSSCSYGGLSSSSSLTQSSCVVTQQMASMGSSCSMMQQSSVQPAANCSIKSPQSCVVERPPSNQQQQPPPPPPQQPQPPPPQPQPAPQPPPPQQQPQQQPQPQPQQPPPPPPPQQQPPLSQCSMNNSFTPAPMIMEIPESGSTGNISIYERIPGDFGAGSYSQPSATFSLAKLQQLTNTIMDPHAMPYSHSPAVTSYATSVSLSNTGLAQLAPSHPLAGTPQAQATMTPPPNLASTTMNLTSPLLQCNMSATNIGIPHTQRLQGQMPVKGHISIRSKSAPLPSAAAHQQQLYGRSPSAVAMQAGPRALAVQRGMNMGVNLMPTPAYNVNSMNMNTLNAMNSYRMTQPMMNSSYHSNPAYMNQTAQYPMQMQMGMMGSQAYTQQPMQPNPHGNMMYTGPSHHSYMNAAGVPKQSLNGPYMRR
Chain of PCAF (Q92831 whole entry): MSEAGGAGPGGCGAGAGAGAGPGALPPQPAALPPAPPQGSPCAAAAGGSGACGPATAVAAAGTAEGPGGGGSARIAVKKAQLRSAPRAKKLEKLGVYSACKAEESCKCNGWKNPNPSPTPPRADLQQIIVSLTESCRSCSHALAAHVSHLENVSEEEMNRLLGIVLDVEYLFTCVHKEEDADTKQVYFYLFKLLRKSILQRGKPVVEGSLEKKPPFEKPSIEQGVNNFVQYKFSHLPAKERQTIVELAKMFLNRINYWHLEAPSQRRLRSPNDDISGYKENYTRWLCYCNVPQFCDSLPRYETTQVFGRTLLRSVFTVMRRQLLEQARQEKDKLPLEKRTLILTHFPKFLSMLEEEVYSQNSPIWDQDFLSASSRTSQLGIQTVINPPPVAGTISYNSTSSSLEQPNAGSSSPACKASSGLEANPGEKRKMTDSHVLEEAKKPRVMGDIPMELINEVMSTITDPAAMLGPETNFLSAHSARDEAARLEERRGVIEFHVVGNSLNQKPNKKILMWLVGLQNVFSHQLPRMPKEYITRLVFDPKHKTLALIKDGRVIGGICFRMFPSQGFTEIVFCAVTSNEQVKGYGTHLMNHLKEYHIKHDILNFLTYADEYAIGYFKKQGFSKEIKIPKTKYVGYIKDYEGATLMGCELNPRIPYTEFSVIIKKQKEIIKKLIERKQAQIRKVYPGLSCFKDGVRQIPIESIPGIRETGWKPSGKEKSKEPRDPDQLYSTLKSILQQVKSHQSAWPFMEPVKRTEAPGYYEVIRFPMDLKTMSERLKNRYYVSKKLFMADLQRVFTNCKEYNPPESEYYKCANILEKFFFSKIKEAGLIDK

CC(C)(C)c1ccc(-c2cc(C(=O)NCC3CCNCC3)sc2-c2ccc(C(C)(C)C)cc2)cc1 [Compound 1, 4,5-bis(4-(tert-Butyl)phenyl)-N-(piperidin-4-ylmethyl)thiophene-2-carboxamide hydrochloride]
inhibition of LSD1 activity at 50 μM [1]: did not significantly inhibit

CC(C)(C)c1ccc(-c2cc(CNCC3CCNCC3)sc2-c2ccc(C(C)(C)C)cc2)cc1 [Compound 12, 1-(4,5-bis(4-(tert-Butyl)phenyl)thiophen-2-yl)-N-(piperidin-4-ylmethyl)methanamine hydrochloride]
inhibition of PCAF activity at 50 μM [2]: did not significantly inhibit | inhibition of Myst3 activity at 50 μM [3]: did not significantly inhibit | inhibition of LSD1 activity at 50 μM [1]: did not significantly inhibit | mode of inhibition against the cofactor Ac-CoA ([4]; Ac-CoA 0.5 - 8 μM (0.07-[…] Km)): non-competitive | mode of inhibition against the substrate histone ([4]; histone peptide 2 - 100 μM): competitive | cellular acetylation of histone H3K9, H3K18 and H3K27 [5]: significantly inhibit | EC50 [6]: ~3 µM | NES, gene set upregulated by estradiol [7]: −9.19 | NES, genes suppressed by estradiol [7]: 7.41 | normalized enrichment score (NES), genes suppressed by p300 knockdown (GSE31873) [7]: −3.32

NCc1ccc(-c2cc(CNCC3CCNCC3)sc2-c2ccc(CN)cc2)cc1 [Compound 28, ((5-(((Piperidin-4-ylmethyl)amino)methyl)thiophene-2,3-diyl)bis(4,1-phenylene))dimethanamine hydrochloride]
inhibitory activity against p300 HAT (in words) [8]: inactive | effect on binding between p300 HAT and histone H4 (in words) [9]: not interfered | cellular acetylation of histone H3K9, H3K18 and H3K27 [5]: no significant activity

N-((5,6-bis(4-(Furan-3-yl)phenyl)pyrazin-2-yl)methyl)piperidin-4-amine hydrochloride [Compound 40]
inhibitory activity against p300 HAT (in words) [8]: significantly less active than its thiophene analog 11

OCc1ccc(-c2cc(CNCC3CCNCC3)sc2-c2ccc(CO)cc2)cc1 [Compound 29, ((5-(((Piperidin-4-ylmethyl)amino)methyl)thiophene-2,3-diyl)bis(4,1-phenylene))dimethanol hydrochloride]
inhibitory activity against p300 HAT (in words) [8]: weak inhibitor

CC(C)(C)c1ccc(-c2sc(CNCC3CCNCC3)cc2-c2ccc(CN)cc2)cc1 [Compound 27, 1-(4-(4-(Aminomethyl)phenyl)-5-(4-(tert-butyl)phenyl)thiophen-2-yl)-N-(piperidin-4-ylmethyl)-methanamine hydrochloride]
inhibitory activity against p300 HAT (in words) [8]: major activity loss

CNC(=O)Nc1ccc2c(c1)CC[C@@]21OC(=O)N(CC(=O)N(Cc2ccc(F)cc2)[C@@H](C)C(F)(F)F)C1=O [Compound A-485, reference compound]
effect on binding between p300 HAT and histone H4 (in words) [9]: did not affect the binding | mode of inhibition [10]: competitive against the enzyme cofactor acetyl coenzyme A (Ac-CoA)

COc1ccc(-c2ccc(-c3cc(CNCC4CCNCC4)sc3-c3ccc(-c4ccc(OC)cc4)cc3)cc2)cc1 [Compound 10, 1-(4,5-bis(4’-Methoxy-[1,1’-biphenyl]-4-yl)thiophen-2-yl)-N-(piperidin-4-ylmethyl)methanamine hydrochloride]
activity reduction as compared to 3 ([8]; removal of the carbonyl group): ~ 50%

CC(C)(C)c1ccc(-c2cc(CN3CCNCC3)sc2-c2ccc(C(C)(C)C)cc2)cc1 [Compound 18, 1-((4,5-bis(4-(tert-Butyl)phenyl)thiophen-2-yl)methyl)piperazine hydrochloride]
inhibitory activity against p300 HAT (in words) [8]: Loss of activity

CC(C)(C)c1ccc(-c2nc(CNCC3CCNCC3)sc2-c2ccc(C(C)(C)C)cc2)cc1 [Compound 37, 1-(4,5-bis(4-(tert-Butyl)phenyl)thiazol-2-yl)-N-(piperidin-4-ylmethyl)methanamine hydrochloride]
activity reduction as compared to 12 ([8]; ratio of p300 HAT IC50 to that of compound 12): more than 13 fold

CC(C)(C)c1ccc(-c2sc(C(=O)NCC3CCNCC3)cc2-c2ccoc2)cc1 [Compound 8, 5-(4-(tert-Butyl)phenyl)-4-(furan-3-yl)-N-(piperidin-4-ylmethyl)thiophene-2-carboxamide hydrochloride]
inhibition at 10 µM [8]: ~30%

CC(C)(C)c1ccc(-c2cc(COCC3CCNCC3)sc2-c2ccc(C(C)(C)C)cc2)cc1 [Compound 13, 4-(((4,5-bis(4-(tert-Butyl)phenyl)thiophen-2-yl)methoxy)methyl)piperidine hydrochloride]
inhibitory activity against p300 HAT (in words) [8]: complete loss of inhibitory activity

CC(C)(C)c1ccc(-c2sc(C(=O)NCC3CCNCC3)cc2-c2cccnc2)cc1 [Compound 9, 5-(4-(tert-Butyl)phenyl)-N-(piperidin-4-ylmethyl)-4-(pyridin-3-yl)thiophene-2-carboxamide hydrochloride]
inhibition at 10 µM [8]: ~30%

c1ccc(-c2cccc(-c3cc(CNCC4CCNCC4)sc3-c3cccc(-c4ccccc4)c3)c2)cc1 [Compound 32, 1-(4,5-di([1,1’-Biphenyl]-3-yl)thiophen-2-yl)-N-(piperidin-4-ylmethyl)methanamine hydrochloride]
inhibitory activity against p300 HAT (in words) [8]: Lack of inhibition
